This is an account of results in ChEMBL document CHEMBL1158739, “Chemical constituents of the fruits of Morinda citrifolia (Noni) and their antioxidant activity” (J Nat Prod, 2005).

The subject of assay [1] is Radical scavenging activity. Nature of the assay: Antioxidant activity assessed as DPPH radical scavenging activity after 30 mins. It counts as functional. An outline of the steps:
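Samples in DMSO were plated in triplicate with 200 µM DPPH in EtOH, 37 °C, 30 min, dark, and absorbance read at 515 nm. Percent scavenging was taken against the DMSO control, with gallic acid as positive control. Screening was at 200 µg/mL final, and actives were retested at 2.5–20 µg/mL. IC50 came from linear regression extrapolation.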
(In general: DPPH is a stable violet radical that fades when it is reduced.)

The nature of assay [2]: Antioxidant activity assessed as 3-morpholinosydnonimine-derived peroxynitrite free radical scavenging activity after 5 mins.
Assay [3] in a line: Antioxidant activity assessed as authentic peroxynitrite free radical scavenging activity after 5 mins.
Assay [4] can be described thus: Antioxidant activity assessed as 3-morpholinosydnonimine-derived peroxynitrite free radical scavenging activity […]. It counts as functional. The method, boiled down: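 Peroxynitrite was generated from SIN-1 (10 µM) and measured as oxidation of dihydrorhodamine 123, working solution 5 µM. Buffer was nitrogen-purged 50 mM Na2HPO4, 50 mM NaH2PO4, 90 mM NaCl and 5 mM KCl with 5 mM DTPA. Run at room temperature, fluorescence read at ex 485/em 530 nm; background and final intensities taken 5 min after treatment.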

Assay [5] is described as follows: Antioxidant activity assessed as authentic peroxynitrite free radical scavenging activity […]. It counts as functional. The method, boiled down:
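Authentic peroxynitrite (10 µM, in 0.3 N NaOH) oxidizing dihydrorhodamine 123, working solution 5 µM. Buffer was nitrogen-purged 50 mM Na2HPO4, 50 mM NaH2PO4, 90 mM NaCl and 5 mM KCl with 5 mM DTPA. Room temperature, fluorescence at ex 485/em 530 nm; background and final intensities read 5 min after treatment.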

SMILES strings stand for the structures. Some results are limits rather than exact numbers.

The IC50 is the concentration needed to halve the response being measured. Take `O=C(O)c1cc(O)c(O)c(O)c1` [GALLIC ACID]: the IC50 in assay [1] was found to be 2.7 µM.

As to `COC(=O)C1=CO[C@@H](O[C@@H]2O[C@H](CO)[C@@H](O)[C@H](O)[C@H]2O)C2C1[C@@H]1O[C@@H]1[C@]21O[C@H]1O` (single isomer, unassigned; epimer a) [CITRIFOLININ B EPIMER A], the IC50 in assay [2], in assay [3] and in assay [1] was greater than 30 µM in each case.

For `CO[C@@]1(CO)O[C@H](CO)[C@@H](O)[C@@H]1O`, the IC50 in assay [2], in assay [3] and in assay [1] was greater than 30 µM each time.

Consider `CC(=O)OCC1=C[C@H](O)[C@@H]2C(C(=O)O)=CO[C@@H](O[C@H]3O[C@@H](CO)[C@H](O)[C@@H](O)[C@@H]3O)[C@H]12` [ASPERULOSIDIC ACID], for which the IC50 in assay [2], in assay [3] and in assay [1] was greater than 30 µM throughout.

Take `CO[C@]1(CO)O[C@H](CO)[C@@H](O)[C@@H]1O`: the IC50 in assay [2], in assay [3] and in assay [1] was greater than 30 µM in each case.

On to `COC(=O)C1=CO[C@@H](O[C@@H]2O[C@H](CO)[C@@H](O)[C@H](O)[C@H]2O)[C@H]2[C@@H]1C=C[C@@]21C=C(C(=O)c2ccc(O)c(OC)c2)C(=O)O1` [DEHYDROMETHOXYGAERTNEROSIDE], for which the IC50 in assay [2], in assay [3] and in assay [1] was greater than 30 µM in each case.

On to `C[C@@H]1O[C@@H](OC[C@H]2O[C@@H](Oc3c(-c4ccc(O)cc4)oc4cc(O)cc(O)c4c3=O)[C@H](O)[C@@H](O)[C@@H]2O)[C@H](O)[C@H](O)[C@H]1O` [NICOTIFLOROSIDE], for which the IC50 in assay [2], in assay [3] and in assay [1] was greater than 30 µM each time.

In the case of `O=C1O[C@H]2C=C(CO)[C@@H](CO)[C@H]2[C@@H]1CO` [BORRERIAGENIN], the IC50 in assay [2], in assay [3] and in assay [1] was greater than 30 µM in each case.

For the compound `O=C/C=C/c1ccc2c(c1)O[C@@H](CO)[C@H](c1ccc(O)c(O)c1)O2` [AMERICANIN A], the IC50 in assay [1] is 16.9 µM.

On to `OC[C@H]1OC(O)[C@H](O)[C@@H](O)[C@@H]1O` (stereo not given in full) [DEXTROSE], for which the IC50 in assay [2], in assay [3] and in assay [1] was greater than 30 µM throughout.

`OC[C@@H](O)[C@@H](O)[C@H](O)[C@H](O)CO` [MANNITOL]: the IC50 in assay [2], in assay [3] and in assay [1] was greater than 30 µM throughout.

With `COC(=O)C1=CO[C@@H](O[C@@H]2O[C@H](CO)[C@@H](O)[C@H](O)[C@H]2O)[C@@H]2[C@@H](CO)C[C@H](O)[C@H]12`, the IC50 in assay [4], in assay [5] and in assay [1] was greater than 30 µM in each case.

Consider `CC(=O)OCC1=C[C@@H]2OC(=O)C3=CO[C@@H](O[C@@H]4O[C@H](CO)[C@@H](O)[C@H](O)[C@H]4O)[C@H]1[C@@H]32` [ASPERULOSIDE], for which the IC50 in assay [2], in assay [3] and in assay [1] was greater than 30 µM each time.

With `Nc1ccn([C@@H]2O[C@H](CO)[C@@H](O)[C@H]2O)c(=O)n1` [CYTIDINE], the IC50 in assay [2], in assay [3] and in assay [1] was greater than 30 µM throughout.

With `CC[C@H](CC[C@@H](C)[C@H]1CC[C@H]2[C@@H]3CC=C4C[C@@H](O[C@@H]5O[C@H](CO)[C@@H](O)[C@H](O)[C@H]5O)CC[C@]4(C)[C@H]3CC[C@]12C)C(C)C` [SITOGLUSIDE], the IC50 in assay [2], in assay [3] and in assay [1] was greater than 30 µM throughout.

In the case of `COC(=O)C1=CO[C@@H](O[C@@H]2O[C@H](CO)[C@@H](O)[C@H](O)[C@H]2O)C2C1[C@@H]1O[C@@H]1[C@]21O[C@@H]1O` (stereo not given in full) [CITRIFOLININ B EPIMER B], the IC50 in assay [2], in assay [3] and in assay [1] was greater than 30 µM each time.

On to `COC(=O)C1=CO[C@@H](O[C@@H]2O[C@H](CO)[C@@H](O)[C@H](O)[C@H]2O)[C@H]2[C@@H]1[C@@H]1O[C@@H]1[C@@]2(O)CO`, for which the IC50 in assay [2], in assay [3] and in assay [1] was greater than 30 µM throughout.

For the compound `O=C1O[C@H]2C=C(CO)[C@H]3[C@H](O[C@@H]4O[C@H](CO)[C@@H](O)[C@H](O)[C@H]4O)OC=C1[C@H]32` [DEACETYLASPERULOSIDE], the IC50 in assay [2], in assay [3] and in assay [1] was greater than 30 µM throughout.
